According to publication PMC6847989 (International Journal of Nanomedicine, 2019):

How the values were obtained:
[1] = In vitro drug release / dissolution in PBS buffer; assay type: physicochemical; settings: PBS 150 mM, pH 7.4, 37°C, 72 hrs
How it was run: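 Release was by dialysis (3500 MWCO bag) into 20 mL PBS. Test powder (1.0 mg) was dispersed in 5 mL PBS at 37°C, or loaded hydrogel (250 μL) was placed in the bag. At set times 3 mL of outer buffer was withdrawn and replaced with fresh buffer. IGUR was quantified by UV absorbance at 309 nm.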

[2] = test system: RA-FLS; test: MTS cell proliferation assay; assay type: cell-based, human; settings: 48 hr
How it was run: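 Primary RA-FLS were grown from explants of patients' synovial tissue in DMEM/20% FBS and used at passages 3–6. Cells were seeded at 3×10³ cells/100 μL and allowed to adhere overnight. They were exposed for 48 h to test compound at 40, 80, 160 or 320 μg/mL in 10% FBS high-glucose DMEM, alongside medium, PBS or blank-gel controls. After MTS for 2 h, absorbance was read at 490 nm, with six replicate wells per group.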

[3] = test system: RA-FLS; test: Transwell migration assay; assay type: cell-based, human; settings: 320 μg/mL, 48 hrs
How it was run: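 RA-FLS (3×10³ cells/100 μL) in serum-free medium were placed in the upper chamber of 8-μm transwells with test compound (40–320 μg/mL). The lower chamber held 10% FBS as chemoattractant. After 48 h at 37°C, non-migrated cells were swabbed off. Underside cells were fixed in 4% paraformaldehyde for 30 min at room temperature, stained with 0.1% crystal violet, and counted in 5 random fields; three independent experiments.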

[4] = test system: RA-FLS; test: Matrigel transwell invasion assay; assay type: cell-based, human; settings: 320 μg/mL, 48 hrs
How it was run: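 Transwell inserts were coated with Matrigel diluted in cold serum-free medium (medium:Matrigel 5:1) and incubated overnight. RA-FLS (3×10³ cells/100 μL) in serum-free medium plus test compound (40–320 μg/mL) were placed above 10% FBS for 48 h at 37°C. Invaded cells were fixed in 4% paraformaldehyde, stained with crystal violet, and counted in 5 random fields; three independent replicates.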

[5] = In vivo pharmacokinetics, plasma concentration by HPLC; design: species or system female Lewis rats; settings: female, Lewis, rat, po, 10 mg/kg
How it was run: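 Healthy female Lewis rats (150 ± 10 g, 6 weeks) received a single oral 10 mg/kg dose of test compound suspended in 0.5% sodium CMC in water. Heparinized blood was drawn at 10 and 30 min and at 1, 2, 3, 4, 6, 8, 12, 18 and 24 h. Plasma drug was measured by HPLC, and parameters were calculated from the concentration–time curve.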

[6] = test system: collagen-induced arthritis (CIA) rats; test: Therapeutic efficacy in collagen-induced arthritis; assay type: in vivo, female Lewis rats; settings: 10 mg/kg intragastrically daily
How it was run: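 Female Lewis rats (150 ± 10 g, 6 weeks) given bovine type II collagen in complete Freund's adjuvant (400 μg collagen s.c.), reboosted day 7 with incomplete adjuvant. Test compound in 0.5% CMC, 10 mg/kg intragastric daily for 21 days; n = 7 per group, untreated CIA and healthy rats as controls. Every 3 days, two researchers record weight, ankle diameter and arthritis index (each paw 0–4, maximum 16).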

[7] = test system: collagen-induced arthritis (CIA) rats; test: Histological evaluation of ankle joints of CIA rats; assay type: in vivo, female Lewis rats; settings: 10 mg/kg intragastrically daily, 21 days
How it was run: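 CIA was induced in female Lewis rats (150 ± 10 g, 6 weeks) by s.c. injection of bovine type II collagen emulsified in complete Freund's adjuvant (400 μg collagen), then boosted 7 days later with collagen in incomplete adjuvant. Oral test compound was given in 0.5% CMC for 21 days (n = 7). Right ankles were fixed, decalcified, paraffin-embedded, and stained with H&E and safranin O–fast green. Sections were given a Mankin score (5 grades) over multiple fields. Groups were compared by Mann–Whitney U or ANOVA.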

[8] = test system: IL-6; test: ELISA of IL-6 in serum and synovial homogenate supernatant of CIA rats; assay type: in vivo, female Lewis rats; settings: 10 mg/kg intragastrically daily, 21 days
How it was run: (§1)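 Female Lewis rats; CIA from bovine type II collagen in complete Freund's adjuvant (400 μg collagen s.c.), boosted day 7 with incomplete adjuvant. Test compound in 0.5% CMC, 10 mg/kg intragastric daily, 21 days; n = 7, untreated CIA and healthy controls. Serum from canthus blood (300 × g, 10 min) and synovial homogenate supernatant (PBS, protease inhibitors) assayed by high-sensitivity ELISA; mean ± SD.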

[9] = test system: TNF-α; test: ELISA of TNF-α in serum and synovial homogenate supernatant of CIA rats; assay type: in vivo, female Lewis rats; settings: 10 mg/kg intragastrically daily, 21 days
How it was run: as §1

[10] = test system: IL-1β; test: ELISA of IL-1β in serum and synovial homogenate supernatant of CIA rats; assay type: in vivo, female Lewis rats; settings: 10 mg/kg intragastrically daily, 21 days
How it was run: as §1

[11] = cited from earlier work

Question: For CS(=O)(=O)Nc1cc2occ(NC=O)c(=O)c2cc1Oc1ccccc1 [raw IGUR, Iguratimod], which “dissolution rate (dissolved/released IGUR)” value [1] is on record?
Answer: Its value is 28.65%.

Question: What about the “relative cell proliferation ratio” value ([2]; 160 μg/mL) of the same compound?
Answer: The value was 83.72 ± 1.41%.

Question: And the “relative cell proliferation ratio” value ([2]; 320 μg/mL)?
Answer: The value was 80.73 ± 2.14%.

Question: What about the “relative cell migration ratio” value [3] of the same compound?
Answer: Its value is 44.69 ± 1.58%.

Question: What about the “relative cell invasion ratio” value [4] of the same compound?
Answer: Its value is 44.59 ± 2.24%.

Question: What about the AUC(0-t) [5] of the same compound?
Answer: Its AUC(0-t) is 111 µg·h/mL.

Question: What about the Cmax [5] of the same compound?
Answer: Its Cmax is 12700 ng/mL.

Question: What about the half-life [5] of the same compound?
Answer: Its half-life is 222 min.

Question: What about the “body weight vs CIA group” value ([6]; 13th day of administration) of the same compound?
Answer: The value was “significantly higher than in the CIA group”.

Question: What about the “AI scores vs CIA group” value ([6]; 16th day of administration) of the same compound?
Answer: The value was “significantly lower than in the CIA group”.

Question: What about the “H&E histology of ankle joints vs CIA group” value [7] of the same compound?
Answer: The value was “less infiltration of inflammatory cells in the synovial tissue and no obvious bone erosion”.

Question: And the “Mankin's score vs CIA group” value ([7]; P < 0.05)?
Answer: The value was “significantly lower”.

Question: And the “synovitis score vs CIA group” value ([7]; P < 0.05)?
Answer: Its value is “significantly lower”.

Question: And the “area of ankle cartilage vs CIA group” value ([7]; saffron O-fixing green staining, Image J, P < 0.05)?
Answer: The value was “increased significantly”.

Question: And the “serum level of IL-6 vs CIA group” value [8]?
Answer: Its value is “significantly lower than those in the CIA group”.

Question: And the “serum level of TNF-α vs CIA group” value [9]?
Answer: Its value is “significantly lower than those in the CIA group”.

Question: What about the “serum level of IL-1β vs CIA group” value [10] of the same compound?
Answer: Its value is “significantly lower than those in the CIA group”.

Question: And the “solubility in aqueous solvents” value [11]?
Answer: Its value is “practically insoluble”.
